Assay results as given in ChEMBL document CHEMBL4813982, “Novel pyrazolo[4,3-d]pyrimidine microtubule targeting agents (MTAs): Synthesis, structure-activity relationship, in vitro and in vivo evaluation as antitumor agents” (Bioorg Med Chem Lett, 2021).
Activity calls are given as the source filed them. The rule behind the calls is not given here.

Tests used:
[1] = molecular target: T1, Tubulin (Homo sapiens) (UniProt P68371+Q9H4B7+P0DPH7+P68366+Q13509+Q71U36+P04350+Q3ZCM7+P07437+P68363+Q9BQE3+Q6PEY2+Q13885+Q9BVA1+Q9BUF5); assay: Inhibition of [3H]colchicine binding to tubulin (unknown origin) at 5 uM relative to control; type: protein-complex assay
[2] = molecular target: T1, Tubulin (Homo sapiens); assay: Inhibition of [3H]colchicine binding to tubulin (unknown origin) at 0.5 uM relative to control; type: protein-complex assay
[3] = molecular target: Tubulin; assay: Inhibition of tubulin assembly (unknown origin); type: protein-complex assay, Homo sapiens
[4] = system: MCF7; assay: Antiproliferative activity against human MCF7 cells; type: functional, cell-based
[5] = system: MCF7; assay: Antiproliferative activity against human MCF7 cells expressing TUBB3; type: functional, cell-based
[6] = Resistance ratio of EC50 for antiproliferative activity against human MCF7 cells expressing TUBB3 to EC50 for antiproliferative activity against human MCF7 cells; type: functional
Method in brief: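 Resistance ratio: EC50 in MCF-7 cells overexpressing βIII-tubulin divided by EC50 in parental wild-type MCF-7 cells.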

[7] = system: MCF7; assay: Potency index, ratio of EC50 of paclitaxel to EC50 of compound for antiproliferative activity against human MCF7 cells; type: functional
[8] = system: MCF7; assay: Potency index, ratio of EC50 of paclitaxel to EC50 of compound for antiproliferative activity against human MCF7 cells expressing TUBB3; type: functional
[9] = system: OVCAR-8; assay: Antiproliferative activity against human OVCAR-8 cells; type: functional, cell-based
[10] = system: NCI/ADR-RES; assay: Antiproliferative activity against human NCI/ADR-RES cells overexpressing Pgp; type: functional, cell-based
[11] = Resistance ratio of IC50 for antiproliferative activity against human NCI/ADR-RES cells expressing Pgp to IC50 for antiproliferative activity against human OVCAR-8 cells; type: functional
Method in brief: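 Resistance ratio: IC50 in Pgp-overexpressing NCI/ADR-RES cells divided by IC50 in parental OVCAR-8 cells.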

[12] = system: MCF7; assay: Antitumor activity against human MCF7 cells expressing TUBB3 xenografted in athymic mouse assessed as reduction in tumor growth at 10 mg/kg administered twice in a week; type: functional, organism-based
[13] = Toxicity in athymic mouse xenografted with human MCF7 cells expressing TUBB3 assessed as effect on body weight at 10 mg/kg administered twice in a week; type: organism-based; settings: in vivo

| Structure (SMILES) | inhibition [1] | inhibition [2] | IC50 [3] | EC50 [4] | EC50 [5] | IC50 [9] | Ratio EC50 [6] | Ratio EC50 [7] | Ratio EC50 [8] | IC50 [10] | Ratio IC50 [11] | TGI [12] | Activity [13] |
| --- | --- | --- | --- | --- | --- | --- | --- | --- | --- | --- | --- | --- | --- |
| COc1ccc(N(C)c2nc(C)nc3c(Cc4ccccc4)cn(C)c23)cc1 | 92% | 73% | 480 nM |  |  |  |  |  |  |  |  |  |  |
| COc1ccc(N(C)c2nc(C)nc3cc[nH]c23)cc1 | 60% |  | 10000 nM |  |  |  |  |  |  |  |  |  |  |
| CC(C)Oc1ccc(N(C)c2nc(Cl)nc3cnn(C)c23)cc1 | 85% |  | 1100 nM |  |  | 49 nM |  |  |  | 44 nM | 0.89 |  |  |
| CSc1ccc(N(C)c2nc(Cl)nc3cnn(C)c23)cc1 | 93% | 64% | 820 nM |  |  | 31 nM |  |  |  | 17 nM | 0.54 |  |  |
| COc1ccc2c(c1)CCCN2c1nc(Cl)nc2cnn(C)c12 | 94% | 68% | 420 nM |  |  | 17 nM |  |  |  | 8 nM | 0.47 |  |  |

Now from value to compound, other results behind:

| inhibition [1] | inhibition [2] | IC50 [3] | EC50 [4] | EC50 [5] | IC50 [9] | Structure (SMILES) | Ratio EC50 [6] | Ratio EC50 [7] | Ratio EC50 [8] | IC50 [10] | Ratio IC50 [11] | TGI [12] | Activity [13] |
| --- | --- | --- | --- | --- | --- | --- | --- | --- | --- | --- | --- | --- | --- |
| 99% | 88% | 420 nM | 7.7 nM | 9.7 nM | 2 nM | CCOc1ccc(N(C)c2nc(Cl)nc3cnn(C)c23)cc1 | 1.3 | 25 | 220 | 4 nM | 2 |  |  |
|  |  |  | 194 nM | 2070 nM | 5.3 nM | CC(=O)O[C@H]1C(=O)[C@@]2(C)[C@H]([C@H](OC(=O)c3ccccc3)[C@]3(O)C[C@H](OC(=O)[C@H](O)[C@@H](NC(=O)c4ccccc4)c4ccccc4)C(C)=C1C3(C)C)[C@]1(OC(C)=O)CO[C@@H]1C[C@@H]2O [PACLITAXEL] |  |  |  |  |  | Active | Toxic |
| 97% | 77% | 740 nM | 1.7 nM | 2.6 nM | 9 nM | COc1ccc(N(C)c2nc(Cl)nc3cnn(C)c23)cc1F | 1.6 | 100 | 600 | 7 nM | 0.77 |  |  |
